Drawing on ChEMBL document CHEMBL4699550, “Isolation of Picrotoxanes from Austrobuxus carunculatus Using Taxonomy-Based Molecular Networking” (J Nat Prod, 2020), this text covers Activity and IC50 for 15 molecules.

Broadly, the IC50 is the midpoint of a concentration-inhibition curve.

The source made the active and inactive calls. The rule behind the calls is not given here.

The subject of experiment [1] is HCT-116. Nature of the experiment: Antiproliferative activity against human HCT-116 cells assessed as reduction in cell viability at 1 uM after 72 hrs by CellTiter Glo assay. The experiment is classed as functional, cell-based.
The test system of experiment [2] is U-87 MG. Put plainly: Antiproliferative activity against human U87 cells assessed as reduction in cell viability at 1 uM after 72 hrs by CellTiter Glo assay. The experiment is classed as functional, cell-based. The conditions noted are these: U-87MG ATCC.
Experiment [3] has as its system A549. Put plainly: Antiproliferative activity against human A549 cells assessed as reduction in cell viability at 1 uM after 72 hrs by CellTiter Glo assay. The experiment is classed as functional, cell-based. In general terms: In ATP-based viability assays light output follows the ATP content of the culture.
Experiment [4] has as its system U-87 MG. Put plainly: Antiproliferative activity against human U87 cells assessed as reduction in cell viability at 10 uM after 72 hrs by CellTiter Glo assay. Format: functional, cell-based. The conditions noted are these: U-87MG ATCC.
For experiment [5], the system named is A549. Put plainly: Antiproliferative activity against human A549 cells assessed as reduction in cell viability after 72 hrs by CellTiter Glo assay. Format: functional, cell-based. The conditions noted are these: A549, 72 h. In short, it runs like this: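 A549 cells (ATCC) grown in RPMI 1640 with 10% FCS and 1% L-glutamine at 37 °C under 5% CO2. Seeded at 3 × 10³ cells/well and cultured 24 h, then given 10 final concentrations from serial dilution in medium; vehicle controls. After 72 h, viability read by CellTiter-Glo luminescence. Run in triplicate; IC50 from four- or five-parameter logistic fits.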

Experiment [6] deals with A549. Nature of the experiment: Antiproliferative activity against human A549 cells assessed as reduction in cell viability at 10 uM after 72 hrs by CellTiter Glo assay. The experiment is classed as functional, cell-based.
Experiment [7] relates to HCT-116. Put plainly: Antiproliferative activity against human HCT-116 cells assessed as reduction in cell viability at 10 uM after 72 hrs by CellTiter Glo assay. The experiment is classed as functional, cell-based.
Experiment [8] has as its system U-87 MG. Put plainly: Antiproliferative activity against human U87 cells assessed as reduction in cell viability after 72 hrs by CellTiter Glo assay. Format: functional, cell-based, U-87MG ATCC. The essentials:
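U87-MG glioblastoma cells (ATCC) grown in DMEM with 10% FCS and 1% L-glutamine at 37 °C under 5% CO2. Seeded at 3 × 10³ cells/well, cultured 24 h, then treated at 10 final concentrations serially diluted in medium; vehicle-treated controls. CellTiter-Glo luminescence read after 72 h. Triplicate runs; IC50 from four- or five-parameter logistic curves.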

In experiment [9] the test system is HCT-116. Nature of the experiment: Antiproliferative activity against human HCT-116 cells assessed as reduction in cell viability after 72 hrs by CellTiter Glo assay. Format: functional, cell-based. The conditions noted are these: HCT-116, 72 h. In short, it runs like this: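 HCT-116 (ATCC) grown in McCoy's 5A with 10% FCS, 1% L-glutamine, 37 °C, 5% CO2. Seeded 3 × 10³ cells/well; after 24 h treated with 10 final concentrations by serial dilution in medium; vehicle controls; triplicate. Luminescent viability read-out after 72 h, reagent 15 min. IC50 from four- or five-parameter logistic fit of dose-response curves.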

For the molecule `C=C(C)[C@@H]1[C@H]2OC(=O)[C@@H]1[C@]1(O)[C@H]3O[C@H]3[C@]3(C/C(=C\C)C(=O)O3)[C@]1(C)[C@@H]2O`, the outcome in [1], in experiment [2] and in [3] was inactive.

Regarding `C=C(C)[C@@H]1[C@H]2OC(=O)[C@@H]1[C@]1(O)[C@H]3O[C@H]3[C@]3(C[C@H]([C@H](C)OC(=O)CCCCCCCCCCC)C(=O)O3)[C@]1(C)[C@@H]2O`, the result in experiment [1], in [2] and in [3] was inactive.

For the molecule `C=C(C)[C@@H]1[C@H]2OC(=O)[C@@H]1[C@]1(O)[C@H]3O[C@H]3[C@]3(C[C@](O)([C@H](C)OC)C(=O)O3)[C@]1(C)[C@@H]2O`, the outcome in experiment [1], in experiment [2] and in experiment [3] was inactive.

Consider `C=C(C)[C@@H]1[C@H]2OC(=O)[C@@H]1[C@]1(O)[C@H]3O[C@H]3[C@]3(C[C@@H]([C@H](C)OC(=O)CCCCCCCCC)C(=O)O3)[C@]1(C)[C@@H]2O`, for which the outcome in [1], in experiment [2] and in experiment [3] was inactive.

Consider `CCCCCCCCCC(=O)O[C@@H]1[C@@H]2OC(=O)[C@@H]([C@@H]2C(C)C)[C@]2(O)[C@H]3O[C@H]3[C@]3(C[C@](O)([C@H](C)OC)C(=O)O3)[C@]12C`, for which the outcome in experiment [4], in [6] and in [7] was Active. In addition, the results for the IC50 in experiment [5] and in [8] were 5.8 µM and 700 nM, respectively. For the same molecule, the outcome in experiment [1], in experiment [2] and in experiment [3] was inactive.

For `C=C(C)[C@@H]1[C@H]2OC(=O)[C@@H]1[C@]1(O)[C@H]3O[C@H]3[C@]3(CO3)[C@]1(C)[C@@H]2OC(=O)CCCCCCCCCCC`, the result in [4], in experiment [6] and in experiment [7] was Active. For the same molecule, the result in experiment [1], in experiment [2] and in [3] was inactive.

As for `C=C(C)[C@@H]1[C@H]2OC(=O)[C@@H]1[C@]1(O)[C@H]3O[C@H]3[C@]3(C[C@@H]([C@H](C)OC(=O)CCCCCCCCCCC)C(=O)O3)[C@]1(C)[C@@H]2O`, the result in [1], in experiment [2] and in experiment [3] was inactive.

Regarding `C=C(C)[C@@H]1[C@H]2OC(=O)[C@@H]1[C@]1(O)[C@H]3O[C@H]3[C@]3(CO3)[C@]1(C)[C@@H]2O`, the outcome in experiment [1], in experiment [2] and in experiment [3] was inactive.

As for `C=C(C)[C@@H]1[C@H]2OC(=O)[C@@H]1[C@]1(O)[C@H]3O[C@H]3[C@]3(C[C@H]([C@H](C)OC(=O)CCCCCCCCC)C(=O)O3)[C@]1(C)[C@@H]2O`, the outcome in [1], in experiment [2] and in experiment [3] was inactive.

`COc1cccc2c1C(=O)c1c(O)c3c(c(O)c1C2=O)C[C@@](O)(C(=O)CO)C[C@@H]3O[C@H]1C[C@H](N)[C@H](O)[C@H](C)O1` [DOXORUBICIN]: the IC50 was 90 µM in [5], 56.6 µM in [9] and 99600 nM in experiment [8].

In the case of `C=C(C)[C@@H]1[C@H]2OC(=O)[C@@H]1[C@]1(O)[C@H]3O[C@H]3[C@]3(C[C@H]([C@H](C)OC(=O)CCCCCCCCCCCCC)C(=O)O3)[C@]1(C)[C@@H]2O`, the result in [1], in [2] and in experiment [3] was inactive.

With `C=C(C)[C@@H]1[C@H]2OC(=O)[C@@H]1[C@]1(O)[C@H]3O[C@H]3[C@]3(C[C@H]([C@H](C)OC(=O)CCCCCCCCCCCCCCC)C(=O)O3)[C@]1(C)[C@@H]2O`, the outcome in [1], in experiment [2] and in experiment [3] was inactive.

For `C=C(C)[C@@H]1[C@H]2OC(=O)[C@@H]1[C@]1(O)[C@H]3O[C@H]3[C@]3(C[C@@H]([C@H](C)O)C(=O)O3)[C@]1(C)[C@@H]2OC(=O)CCCCCCCCCCC`, the outcome in [4], in experiment [6] and in experiment [7] was Active. Also, the IC50 in [5] was 5.8 µM; in experiment [8], 700 nM. Further, the outcome in experiment [1], in [2] and in [3] was inactive.

In the case of `C=C(C)[C@@H]1[C@H]2OC(=O)[C@@H]1[C@]1(O)[C@H]3O[C@H]3[C@]3(C[C@@H]([C@H](C)O)C(=O)O3)[C@]1(C)[C@@H]2O`, the outcome in [1], in [2] and in experiment [3] was inactive.

`CO[C@@H](C)[C@@]1(O)C[C@@]2(OC1=O)[C@@H]1O[C@@H]1[C@@]1(O)[C@H]3C(=O)O[C@H]([C@H]3C(C)C)[C@@H](O)[C@]12C`: the result in experiment [1], in [2] and in [3] was inactive.
